This is a sample that favours compounds with a hit; in the whole collection about 4.7% have one here.
MPTP block – permeability transition pore inhibition. isolated mouse mitochondria, Ca2+ swelling absorbance, 30 min. 360,000 tested, 1.4% active. inhibition, % at 10 µM;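 active = inhibition of 50% or more, scaled per plate between neutral and stimulator controls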;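 note: 0% = DMSO wells given calcium and 100% = 1 mM EGTA wells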
SKN-1 inh – inhibitors of C. elegans SKN-1. C. elegans VP596 Pgst-4::GFP/RFP ratio, acrylamide-induced, 24 h. inhibition, % at 21.8 µM. 360,000 tested, 0.49% active. AID 624304;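 active = interference check ratio from 0.5 to 1.5 plus GFP to RFP signal ratio inhibition reaching or exceeding a fixed threshold, cut at about 30% in these data, passing the limit was not always enough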
ADAM17 inh – inhibitors of human ADAM17; recombinant ADAM17, EDANS/DABCYL FRET peptide cleavage; inhibition, % at 6.95 µM; 370,000 tested, 0.83% active; AID 720648;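 active = inhibition above the mean of compounds lying between control limits plus 3 SD, set per campaign, cut at about 8.5% in these data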;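 note: 0% = DMSO-only wells as the low control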
NR3A LBD binder – modulates the human NR3A ligand-binding domain. Tm shift relative to glycine control, % at 25 µM. AID 1259313. NR3A LBD differential scanning fluorimetry, Tm shift; 0% = protein alone, 100% = glycine-bound protein. 340,000 tested, 2.5% active;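 active = melting temperature shift of at least 10% of the positive control shift, at one fixed dose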
MT1-MMP act inh – blocks activation of human MT1-MMP | P50281 | HT1080 RFP-PRO-GFP cells, GFP/RFP ratio fluorescence, overnight; percent of plate control window, DMSO zero | GFP/RFP ratio change, % at 20 µM | 360,000 tested, 0.061% active | AID 651647;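 active = GFP/RFP ratio change of at least 30% with cell ATP level not reduced by more than half and red fluorescence within 50% of control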
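Read-out: GFP/RFP fluorescence ratio; Test system: RFP-PRO-GFP reporter HT1080 cells; Compound dosing: single-point 20 µM compound, 1% DMSO; Times: overnight compound exposure at 37 °C.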
ADAM10 inh – inhibitors of human ADAM10. AID 720582. recombinant ADAM10, EDANS/DABCYL FRET peptide cleavage, 3 h. inhibition, % at 7 µM. O14672. 370,000 tested, 0.62% active;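 active = inhibition above a per-campaign cutoff equal to the mean of compounds falling between control-based bounds plus 3 SD, cut at about 20% in these data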;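 note: 0% = DMSO wells while the 100% control is not disclosed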
Target sequence (O14672 214-748 limits assumed): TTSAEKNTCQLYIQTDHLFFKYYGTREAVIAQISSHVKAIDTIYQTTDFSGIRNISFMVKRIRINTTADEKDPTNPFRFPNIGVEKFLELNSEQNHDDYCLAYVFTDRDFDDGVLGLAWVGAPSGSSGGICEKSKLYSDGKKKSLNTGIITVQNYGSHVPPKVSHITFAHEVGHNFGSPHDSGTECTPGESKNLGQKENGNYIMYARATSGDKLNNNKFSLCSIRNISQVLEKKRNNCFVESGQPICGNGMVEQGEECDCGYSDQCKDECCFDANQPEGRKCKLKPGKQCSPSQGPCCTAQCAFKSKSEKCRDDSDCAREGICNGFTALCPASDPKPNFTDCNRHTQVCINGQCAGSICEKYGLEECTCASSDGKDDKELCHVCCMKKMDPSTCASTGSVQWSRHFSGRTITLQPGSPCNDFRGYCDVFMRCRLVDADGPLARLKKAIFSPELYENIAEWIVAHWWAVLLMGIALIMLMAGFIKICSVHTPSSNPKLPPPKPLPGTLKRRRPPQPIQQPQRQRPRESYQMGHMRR
ADAM10 confirm – confirmation of inhibitors of human ADAM10. shares compounds with ADAM10 inh. ADAM10 QFRET peptide cleavage, EDANS fluorescence. 2,100 tested, 1% active. inhibition, % at 6.95 µM. AID 743208;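 active = inhibition above about 20% chosen separately for each screening run, limit read from the data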;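 note: 0% = DMSO wells and 100% = marimastat wells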
ADAM17 counter – inhibits human ADAM17 in ADAM10 exosite counter-screen; shares compounds with ADAM10 inh; ADAM17 QFRET peptide cleavage, EDANS fluorescence; inhibition, % at 6.95 µM; 2,100 tested, 0.5% active;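 active = mean triplicate inhibition above the solvent-only control wells' mean plus 3 SD, cut at about 12% in these data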;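 note: 0% = DMSO wells and 100% = marimastat wells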
ADAM10 ctr – inhibits human ADAM10 in ADAM17 exosite counter-screen. shares compounds with ADAM17 inh. recombinant ADAM10, EDANS/DABCYL FRET peptide cleavage, 3 h. inhibition, % at 6.95 µM. 2,900 tested, 47% active;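 active = mean inhibition over the triplicate runs exceeds the activity threshold set in the earlier primary screen, cut at about 20% in these data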;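 note: 0% = DMSO wells and 100% = marimastat wells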
ADAM17 confirm – confirmation of inhibitors of human ADAM17; inhibition, % at 6.95 µM; recombinant ADAM17, EDANS/DABCYL QFRET peptide cleavage; AID 743257; 2,900 tested, 65% active; shares compounds with ADAM17 inh;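 active = mean inhibition across replicates above the hit cutoff set in the primary screen, cut at about 8.5% in these data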;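 note: 0% = DMSO wells and 100% = marimastat wells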
An asterisk follows results filed as active; nt = no result given.

SMILES	MPTP block	SKN-1 inh	ADAM17 inh	NR3A LBD binder	MT1-MMP act inh	ADAM10 inh	ADAM10 ctr	ADAM17 confirm	others
COc1ccc(C(=O)NCc2ccncc2)cc1S(=O)(=O)N1CCOCC1	-1.7	-1.3	-1.8	-2.2	-3.2	-3.7	nt	nt
COc1ccc(-n2c(Cc3cccs3)nnc2SCC(=O)Nc2ccc(OCc3ccccc3)cc2)cc1	nt	nt	11.0*	nt	nt	21.4*	25.3*	16.4*	ADAM10 confirm=12.3;ADAM17 counter=4.0
C/C(=N\Nc1ccc(C(=O)c2c(C)cc3ccccn23)cc1[N+](=O)[O-])c1ccc(O)cc1	22.1	-0.7	0.2	6.2	14.0	0.1	nt	nt
CCCCOc1ccc(C(=O)N(Cc2ccco2)C2CCS(=O)(=O)C2)cc1 (configuration not stated)	-2.1	-5.7	nt	-1.6	2.9	nt	nt	nt
Cc1ccccc1NC(=O)/C(C#N)=C\c1ccsc1	-0.7	-4.4	1.6	-2.2	0.4	-6.5	nt	nt
O/N=C(\c1ccc(Cl)cc1Cl)c1ncc(C(F)(F)F)cc1Cl	8.3	-17.5	11.8*	-3.6	-2.0	8.8	28.6*	12.9*
CN(Cc1ccccc1)C(=O)Cn1nnc(-c2ccccc2)c1COc1ccc2ccccc2c1	0.9	15.5	20.3*	nt	-5.9	34.2*	25.0*	15.6*	ADAM10 confirm=7.6;ADAM17 counter=1.6
CCOC(=O)[C@@H]1[C@H]2COc3ccc(Br)cc3[C@@H]2N2C(=O)N(c3ccc(C)cc3)C(=O)[C@@]12C	1.4	24.8	-0.8	-0.8	0.1	13.9	nt	nt
COc1cccc(NC(=O)C(Sc2nnc(Nc3ccccc3C)s2)c2ccccc2)c1 (configuration not stated)	5.9	3.6	14.0*	11.2*	4.4	32.7*	29.2*	15.4*	ADAM10 confirm=8.7;ADAM17 counter=2.5
N/C(=N\OC(=O)/C=C/c1ccccc1)c1ccc(Cl)cc1	1.5	25.4	-4.7	6.9	0.9	4.6	nt	nt
Cc1ccc(NC(=O)COC(=O)/C=C/c2cccc(Cl)c2)cc1S(=O)(=O)N1CCOCC1	-0.6	-0.4	9.5*	6.4	-1.8	29.4*	26.2*	15.4*	ADAM10 confirm=4.9;ADAM17 counter=1.7
CC(=O)O[C@@H]1CCC[C@@]2(C(=O)N(Cc3ccccc3)c3ccc(-c4c(C)noc4C)cc32)[C@H]1NC(=O)CCc1ccccc1	nt	nt	10.3*	nt	nt	23.2*	19.0	10.6*	ADAM10 confirm=8.6;ADAM17 counter=1.9
COC(=O)c1cc(NS(=O)(=O)c2ccc(N3CCC(C)CC3)c([N+](=O)[O-])c2)cc(C(=O)OC)c1	9.8	11.6	13.0*	18.4*	1.5	28.1*	25.7*	16.7*	ADAM10 confirm=5.5;ADAM17 counter=2.6
CCOc1ccc(NC(=O)CN2CCN(c3ccccc3C)CC2)cc1S(=O)(=O)N1CCCC1	-1.3	-3.1	-2.7	-0.3	1.4	-4.1	nt	nt
CCOC(=O)c1ccccc1N/C=C/C(=O)c1cccs1	9.1	22.5	-1.6	4.6	9.2	-12.7	nt	nt
COc1ccc(NC(=O)CN(C)C(=O)/C=C/c2cn(-c3ccccc3)nc2-c2ccc(C)cc2)cc1	-1.9	-11.4	12.7*	6.5	-5.4	4.7	2.1	10.2*
CCN(CC)S(=O)(=O)c1ccc(NC(=O)COC(=O)CCc2cc(OC)c(OC)c(OC)c2)cc1	1.3	-4.6	11.4*	0.6	1.6	28.1*	5.1	2.5	ADAM10 confirm=6.5;ADAM17 counter=1.3
CC1=NN(C(=O)c2csc(C)c2)C(O)(C(F)(F)F)C1 (configuration not stated)	-2.5	-2.3	-3.6	0.2	6.7	0.1	nt	nt
COc1ccc2c(c1)oc1c(SCc3nc4ccccc4[nH]3)nc(C)nc12	0.5	0.5	-7.1	-10.8	-1.8	-22.0	nt	nt
COC(=O)Nc1ccc(S(=O)(=O)N2CCC(Cc3ccccc3)CC2)cc1	6.9	-6.0	11.4*	-3.4	-8.6	20.1*	34.6*	14.5*	ADAM10 confirm=7.4;ADAM17 counter=2.7
CC(C)C[C@H](NC(=O)c1nc[nH]c1C(=O)NC1CCN(C(=O)OC(C)(C)C)CC1)C(=O)OC(C)(C)C	-1.3	-16.3	9.4*	-12.2	-14.3	24.2*	32.0*	16.1*	ADAM10 confirm=3.3;ADAM17 counter=0.4
COc1ccc(Cl)c(NC(=O)C/C(C)=N/NC(=O)CCc2ccccc2)c1	-0.4	-3.0	10.6*	-2.2	-4.3	24.7*	-1.9	1.7	ADAM10 confirm=1.2;ADAM17 counter=-0.2
O=C(Nc1ccccc1OC(=O)c1ccc(Cl)cc1)c1ccc(Cl)cc1	3.2	-2.5	2.4	-0.9	-1.0	-2.4	nt	nt
CCCCCCN1C[C@@H](n2cc(C3CC3)nn2)[C@H](O)C[C@@H]1c1ccc(C)cc1	-0.6	3.5	2.9	nt	-4.9	0.8	nt	nt
COc1ccc(C(=O)OCC(=O)c2ccc[nH]2)cc1	0.6	0.3	0.6	1.9	-1.7	4.1	nt	nt
SMILES	MPTP block	SKN-1 inh	ADAM17 inh	NR3A LBD binder	MT1-MMP act inh	ADAM10 inh	ADAM10 ctr	ADAM17 confirm	others
CCOc1ccc(-c2[nH]ncc2Oc2ccccc2OC)c(O)c1	2.4	9.4	9.6*	-3.5	0.2	21.5*	29.8*	14.7*	ADAM10 confirm=3.8;ADAM17 counter=2.0
CN(c1ccc(OCC(=O)OCC(=O)Nc2ccccc2)cc1)S(=O)(=O)c1cccs1	-1.4	3.6	-1.9	-11.9	6.5	1.6	nt	nt
O=C(NCCc1ccccc1)c1cccc(NC(=O)C2CC2)c1	0.4	-13.1	-3.7	-0.5	12.3	-5.5	nt	nt
Cc1c(C(=O)N(C)CCOc2ccccc2)oc2c(Cl)cccc12	0.6	-0.5	3.7	0.5	-0.8	-2.3	nt	nt
COc1ccc(NC(=O)c2cc(-c3cc(Cl)ccc3OC)n[nH]2)c(OC)c1	1.7	12.0	13.1*	nt	5.9	28.8*	34.8*	18.4*	ADAM10 confirm=7.0;ADAM17 counter=2.3
CCN(CCO)Cc1csc2cccc(Br)c12	1.2	18.2	0.4	0.3	2.6	1.6	nt	nt
Cc1ccc(Nc2nc(-c3sc(C)nc3C)cs2)cc1	0.5	6.0	0.1	-11.2	-8.9	5.2	nt	nt
CCCC1=NN(C(=O)Cc2ccc([N+](=O)[O-])cc2)C(O)(C(F)(F)F)C1 (configuration not stated)	0.6	-8.3	-2.2	-1.5	0.7	-4.3	nt	nt

From PubChem
